Results as given in ChEMBL document CHEMBL1149130, “Synthesis and biological evaluation of novel chloroethylaminoanthraquinones with potent cytotoxic activity against cisplatin-resistant tumor cells” (J Med Chem, 2004).

How the values were obtained:
Homo sapiens = organism: Homo sapiens; assay: Resistance factor (IC50 in the resistant cell line/IC50 in the parent cell line); format: functional
A2780 [1] = assay: Growth inhibition against A2780 cisplatin resistant wild-type ovarian cell lines; format: functional, cell-based; conditions: Homo sapiens
Method in brief: (§1)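 Cells in exponential growth (5 × 10⁴ cells/mL) were exposed to compound freshly dissolved in DMSO for 24 h at 37 °C. Drug medium was then replaced with fresh medium, followed by 3 days of growth. Viability was read by sulforhodamine B staining. IC50 is the concentration giving a 50% reduction in SRB colour formation.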

SK-OV-3 [2] = assay: Growth inhibition against SKOV3 wild-type ovarian cell lines; format: functional, cell-based; conditions: Homo sapiens; method in brief: as §1
CH1 [3] = assay: Growth inhibition against CH-1 cisplatin resistant wild-type ovarian cell lines; format: functional, cell-based, Homo sapiens; method in brief: as §1
CH1 [4] = assay: Growth inhibition against CH-1 wild-type ovarian cell lines; format: functional, cell-based; conditions: Homo sapiens; method in brief: as §1
A2780 [5] = assay: Growth inhibition against A2780 wild-type ovarian cell lines; format: functional, cell-based; conditions: Homo sapiens; method in brief: as §1
CH1 [6] = assay: Compound was evaluated for growth inhibition against CH1cisR wild-type ovarian cell lines; format: functional, cell-based; conditions: Homo sapiens
Method in brief: (§2)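 Cells kept as in earlier work; exponentially growing cultures (5 × 10⁴ cells/mL) given compound freshly dissolved in DMSO, 24 h at 37 °C. Drug medium then replaced with fresh medium, followed by 3 day growth. Viability by sulforhodamine B staining; IC50 taken as concentration giving 50% reduction in SRB colour formation.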

SK-OV-3 [7] = assay: Compound was evaluated for growth inhibition against SKOV3 wild-type ovarian cell lines; format: functional, cell-based; conditions: Homo sapiens; method in brief: as §2

IC50 (SK-OV-3 [7])	Compound	RF (Homo sapiens)	IC50 (A2780 [1])	IC50 (SK-OV-3 [2])	IC50 (CH1 [3]; Homo sapiens, CH1)	IC50 (CH1 [4])	IC50 (A2780 [5])	RF (Homo sapiens; Homo sapiens)	IC50 (CH1 [6])	IC50 (CH1 [3]; ch1)
–	O=C1c2ccccc2C(=O)c2c(NCCCN(CCCl)CCCl)ccc(NCCCN(CCCl)CCCl)c21	3.7	52 nM	190 nM	110 nM	30 nM	31 nM	–	–	–
–	CN(CCO)CCNc1cccc2c1C(=O)c1ccccc1C2=O	1	4200 nM	13000 nM	2800 nM	2900 nM	3400 nM	1.2	–	–
–	CN(CCCl)CCNc1ccc(NCCN(C)CCCl)c2c1C(=O)c1c(O)ccc(O)c1C2=O	1.9	24 nM	100 nM	14 nM	7 nM	9 nM	2.7	–	–
–	O=C1c2c(O)ccc(O)c2C(=O)c2c(NCCN(CCCl)CCCl)ccc(NCCN(CCCl)CCCl)c21	2	170 nM	1450 nM	110 nM	54 nM	120 nM	1.4	–	–
18000 nM	O=C1c2ccccc2C(=O)c2c(NCCN(CCO)CCO)ccc(NCCN(CCO)CCO)c21	0.8	3500 nM	–	–	3900 nM	3300 nM	1.1	3300 nM	–
–	O=C1c2ccccc2C(=O)c2c(NCCCN(CCCl)CCCl)cccc21	2.9	640 nM	1900 nM	550 nM	185 nM	410 nM	1.6	–	–
–	CN(CCCl)CCNc1cccc2c1C(=O)c1ccccc1C2=O	1.2	8000 nM	13500 nM	3100 nM	2500 nM	4600 nM	1.7	–	–
–	CN(CCO)CCCNc1cccc2c1C(=O)c1ccccc1C2=O	1	3300 nM	11500 nM	2600 nM	2600 nM	3100 nM	1.1	–	–
–	CN(CCO)CCNc1ccc(NCCN(C)CCO)c2c1C(=O)c1ccccc1C2=O	1.2	580 nM	3300 nM	800 nM	680 nM	720 nM	0.8	–	–
–	O=C1c2c(O)ccc(O)c2C(=O)c2c(NCCCN(CCO)CCO)ccc(NCCCN(CCO)CCO)c21	1.3	740 nM	2450 nM	780 nM	580 nM	680 nM	1.1	–	–
–	CN(CCCl)CCNc1ccc(NCCN(C)CCCl)c2c1C(=O)c1ccccc1C2=O	1.3	355 nM	770 nM	145 nM	110 nM	135 nM	2.6	–	–
–	CN(C)CCNc1ccc(NCCN(CCO)CCO)c2c1C(=O)c1c(O)ccc(O)c1C2=O	1.6	13 nM	260 nM	46 nM	30 nM	13 nM	1	–	–
–	CN(CCO)CCNc1ccc(NCCN(C)CCO)c2c1C(=O)c1c(O)ccc(O)c1C2=O	2.6	4 nM	11000 nM	22 nM	8 nM	4 nM	–	–	–
6700 nM	O=C1c2ccccc2C(=O)c2c(NCCCN(CCO)CCO)ccc(NCCCN(CCO)CCO)c21	1.1	3400 nM	–	–	2200 nM	3500 nM	1	2400 nM	–
–	CN(CCCl)CCCNc1cccc2c1C(=O)c1ccccc1C2=O	0.9	2700 nM	10800 nM	1300 nM	1440 nM	2700 nM	1	–	–
–	O=C1c2ccccc2C(=O)c2c(NCCN(CCCl)CCCl)ccc(NCCN(CCCl)CCCl)c21	1.2	96 nM	860 nM	92 nM	78 nM	51 nM	1.9	–	–
–	CN(C)CCNc1ccc(NCCN(CCCl)CCCl)c2c1C(=O)c1c(O)ccc(O)c1C2=O	1	19 nM	155 nM	19 nM	18 nM	16 nM	1.2	–	–
–	CN(C)CCNc1ccc(NCCN(C)CCO)c2c1C(=O)c1c(O)ccc(O)c1C2=O	1.9	5 nM	300 nM	45 nM	24 nM	5 nM	1	–	–
–	O=C1c2c(O)ccc(O)c2C(=O)c2c(NCCN(CCO)CCO)ccc(NCCN(CCO)CCO)c21	1.2	115 nM	1500 nM	370 nM	300 nM	82 nM	1.4	–	–
–	O=C1c2c(O)ccc(O)c2C(=O)c2c(NCCCN(CCCl)CCCl)ccc(NCCCN(CCCl)CCCl)c21	–	38 nM	185 nM	35 nM	25 nM	28 nM	1.4	–	–
–	O=C(O)CCCc1ccc(N(CCCl)CCCl)cc1 [CHLORAMBUCIL]	2.4	52500 nM	35000 nM	7900 nM	3300 nM	–	–	–	–
–	CISPLATIN	–	–	–	–	–	–	–	–	650 nM
